What is called Kd is the equilibrium constant for the complex coming apart.

The target of the first assay is T1, Myelin-associated glycoprotein (Homo sapiens) (UniProt P20916).
T1 sequence (whole entry): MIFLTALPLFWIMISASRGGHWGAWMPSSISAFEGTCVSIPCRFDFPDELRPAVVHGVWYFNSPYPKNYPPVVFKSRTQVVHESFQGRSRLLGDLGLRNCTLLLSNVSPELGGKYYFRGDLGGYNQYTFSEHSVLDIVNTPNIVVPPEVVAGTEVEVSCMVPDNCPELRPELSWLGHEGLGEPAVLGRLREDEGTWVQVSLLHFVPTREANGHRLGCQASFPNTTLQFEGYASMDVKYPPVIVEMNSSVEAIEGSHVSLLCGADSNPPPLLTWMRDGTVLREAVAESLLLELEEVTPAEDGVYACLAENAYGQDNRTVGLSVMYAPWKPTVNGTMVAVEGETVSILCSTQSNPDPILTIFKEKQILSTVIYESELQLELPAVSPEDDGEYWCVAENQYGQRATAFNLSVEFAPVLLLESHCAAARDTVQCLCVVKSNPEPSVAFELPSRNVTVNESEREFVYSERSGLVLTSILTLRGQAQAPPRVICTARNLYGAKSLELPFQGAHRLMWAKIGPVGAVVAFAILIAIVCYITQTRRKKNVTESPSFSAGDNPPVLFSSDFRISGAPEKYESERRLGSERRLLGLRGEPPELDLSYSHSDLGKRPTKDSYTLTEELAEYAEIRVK
Kind of assay: Inhibition of human IgG Fc-domain tagged MAG N-terminal domain expressed in CHO cells assessed as relative inhibition potency by hapten inhibition assay relative to (2R,4S,5R,6R)-5-acetamido-2-(((2R,3R,4R,5R,6R)-5-acetamido-4-((2R,3R,4S,5S,6R)-4-((2S,4S,5R)-5-acetamido-2-carboxy-4-hydroxy-6-((1S,2S)-1,2,3-trihydroxypropyl)tetrahydro-2H-pyran-2-yloxy)-3,5-dihydroxy-6-(hydroxymethyl)tetrahydro-2H-pyran-2-yloxy)-3-hydroxy-6-(2-(trimethylsilyl)ethoxy)tetrahydro-2H-pyran-2-yl)methoxy)-4-hydroxy-6-((1S,2R)-1,2,3-trihydroxypropyl)tetrahydro-2H-pyran-2-carboxylic acid. It counts as cell-based. The method, boiled down: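 Hapten inhibition: oligosaccharide added to wells with immobilized Neu5Ac, then Fc-MAGd1-3 precomplexed with alkaline phosphatase-labelled anti-Fc antibody; overnight at 4 °C, washed, bound MAG read by initial rate of fluorescein release from fluorescein diphosphate. IC50 from at least eight concentrations, at least three independent titrations; rIP calculated against the reference compound included in each test.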
Turning to `CC(=O)N[C@H]1[C@H]([C@@H](O)[C@H](O)CO)O[C@@](O[C@H]2[C@@H](O)[C@@H](CO)O[C@@H](O[C@@H]3CCO[C@H](COCc4ccccc4)[C@@H]3O)[C@@H]2O)(C(=O)O)C[C@@H]1O`, the Ratio IC50 came to 0.59.
Consider `CC(=O)N[C@H]1[C@H]([C@@H](O)[C@H](O)CO)O[C@@](O[C@H]2[C@@H](O)[C@@H](CO)O[C@@H](O[C@@H]3CCO[C@H](CO[C@@H](Cc4ccccc4)C(=O)O)[C@@H]3O)[C@@H]2O)(C(=O)O)C[C@@H]1O`, for which the Ratio IC50 came to 0.4.
In the case of `CC(=O)N[C@H]1[C@H]([C@@H](O)[C@H](O)CNC(=O)c2ccc(Cl)cc2)O[C@@](O[C@H]2[C@@H](O)[C@@H](CO)O[C@@H](O[C@@H]3CCO[C@H](COCc4ccc(-c5ccccc5)cc4)[C@@H]3O)[C@@H]2O)(C(=O)O)C[C@@H]1O`, the Ratio IC50 was found to be 377.
With `CC(=O)N[C@H]1[C@H](OCC[Si](C)(C)C)O[C@H](CO)[C@H](O)[C@@H]1O[C@@H]1O[C@H](CO)[C@H](O)[C@H](O[C@]2(C(=O)O)C[C@H](O)[C@@H](NC(C)=O)[C@H]([C@@H](O)[C@H](O)CO)O2)[C@H]1O`, the Ratio IC50 came out at 0.26.
Take `CC(=O)N[C@H]1[C@H]([C@@H](O)[C@H](O)CO)O[C@@](OC[C@H]2O[C@@H](OCC[Si](C)(C)C)[C@H](O)[C@@H](O[C@@H]3O[C@H](CO)[C@H](O)[C@H](O[C@]4(C(=O)O)C[C@H](O)[C@@H](NC(C)=O)[C@H]([C@@H](O)[C@H](O)CO)O4)[C@H]3O)[C@H]2O)(C(=O)O)C[C@@H]1O`: the Ratio IC50 came out at 0.3.
In the case of `CC(=O)N[C@H]1[C@H](OCC[Si](C)(C)C)O[C@H](CO[C@@H](C)C(=O)O)[C@H](O)[C@@H]1O[C@@H]1O[C@H](CO)[C@H](O)[C@H](O[C@]2(C(=O)O)C[C@H](O)[C@@H](NC(C)=O)[C@H]([C@@H](O)[C@H](O)CO)O2)[C@H]1O`, the Ratio IC50 was 0.31.
The same measure, in the same setting: in the case of `CC(=O)N[C@H]1[C@H]([C@@H](O)[C@H](O)CNC(=O)c2ccccc2)O[C@@](O[C@H]2[C@@H](O)[C@@H](CO)O[C@@H](O[C@H]3[C@@H](O)[C@@H](CO)O[C@@H](OCC[Si](C)(C)C)[C@@H]3O)[C@@H]2O)(C(=O)O)C[C@@H]1O` it was 61.5.
The same measure, in the same setting: in the case of `CC(=O)N[C@H]1[C@H]([C@@H](O)[C@H](O)CO)O[C@@](O[C@H]2[C@@H](O)[C@@H](CO)O[C@@H](O[C@@H]3CCO[C@H](CO[C@@H](C)C(=O)O)[C@@H]3O)[C@@H]2O)(C(=O)O)C[C@@H]1O` it was 1.24; in that of `CC(=O)N[C@H]1[C@H]([C@@H](O)[C@H](O)CO)O[C@@](O[C@H]2[C@@H](O)[C@@H](CO)O[C@@H](O[C@@H]3CCO[C@H](CO)[C@@H]3O)[C@@H]2O)(C(=O)O)C[C@@H]1O`, 0.76.
In the case of `CC(=O)N[C@H]1[C@H]([C@@H](O)[C@H](O)CO)O[C@@](O[C@H]2[C@@H](O)[C@@H](CO)O[C@@H](O[C@@H]3CCO[C@H](CO[C@H](C)C(=O)O)[C@@H]3O)[C@@H]2O)(C(=O)O)C[C@@H]1O`, the Ratio IC50 was found to be 0.98.
On the same count and under the same terms, in the case of `CC(=O)N[C@H]1[C@H](OCC[Si](C)(C)C)O[C@H](CO[C@H](C)C(=O)O)[C@H](O)[C@@H]1O[C@@H]1O[C@H](CO)[C@H](O)[C@H](O[C@]2(C(=O)O)C[C@H](O)[C@@H](NC(C)=O)[C@H]([C@@H](O)[C@H](O)CO)O2)[C@H]1O` it was 0.17; in that of `CC(=O)N[C@H]1[C@H]([C@@H](O)[C@H](O)CO)O[C@@](O[C@H]2[C@@H](O)[C@@H](CO)O[C@@H](O[C@H]3[C@@H](O)[C@@H](CO)O[C@@H](OCC[Si](C)(C)C)[C@@H]3O)[C@@H]2O)(C(=O)O)C[C@@H]1O`, 0.3; in that of `CC(=O)N[C@H]1[C@H]([C@@H](O)[C@H](O)CO)O[C@@](O[C@H]2[C@@H](O)[C@@H](CO)O[C@@H](O[C@@H]3CCO[C@H](COCc4ccc(-c5ccccc5)cc4)[C@@H]3O)[C@@H]2O)(C(=O)O)C[C@@H]1O`, 1.25.
As for `CC(=O)N[C@H]1[C@H](OCC[Si](C)(C)C)O[C@H](CO[C@@H](Cc2ccccc2)C(=O)O)[C@H](O)[C@@H]1O[C@@H]1O[C@H](CO)[C@H](O)[C@H](O[C@]2(C(=O)O)C[C@H](O)[C@@H](NC(C)=O)[C@H]([C@@H](O)[C@H](O)CO)O2)[C@H]1O`, the Ratio IC50 is 0.4.
Regarding `CC(=O)N[C@H]1[C@H]([C@@H](O)[C@H](O)CNC(=O)c2ccccc2)O[C@@](O[C@H]2[C@@H](O)[C@@H](CO)O[C@@H](O[C@@H]3CCO[C@H](COCc4ccc(-c5ccccc5)cc4)[C@@H]3O)[C@@H]2O)(C(=O)O)C[C@@H]1O`, the Ratio IC50 worked out at 314.

Another assay addresses T2, Myelin-associated glycoprotein (Homo sapiens, UniProt P20916).
T2 sequence (P20916 whole entry): T1 sequence (whole entry)
Description: Binding affinity to human IgG Fc-domain tagged MAG N-terminal domain expressed in CHO cells by surface plasmon resonance. The method, boiled down:
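Fc-MAGd1-3 (three N-terminal MAG domains fused to human IgG Fc, CHO-expressed, protein A-purified) captured on an immobilized anti-human IgG Fc antibody on CM5 chip; reference surface prepared in parallel.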
For orientation: In SPR one partner is held on a chip, and binding of the other changes the refractive index at the surface.
For `CC(=O)N[C@H]1[C@H]([C@@H](O)[C@H](O)CNC(=O)c2ccc(Cl)cc2)O[C@@](O[C@H]2[C@@H](O)[C@@H](CO)O[C@@H](O[C@@H]3CCO[C@H](COCc4ccc(-c5ccccc5)cc4)[C@@H]3O)[C@@H]2O)(C(=O)O)C[C@@H]1O`, the Kd was 2.83 µM.
With `CC(=O)N[C@H]1[C@H]([C@@H](O)[C@H](O)CNC(=O)c2ccccc2)O[C@@](O[C@H]2[C@@H](O)[C@@H](CO)O[C@@H](O[C@H]3[C@@H](O)[C@@H](CO)O[C@@H](OCC[Si](C)(C)C)[C@@H]3O)[C@@H]2O)(C(=O)O)C[C@@H]1O`, binding was characterised by a dissociation constant (Kd) of 32.6 µM.
On to `CC(=O)N[C@H]1[C@H]([C@@H](O)[C@H](O)CNC(=O)c2ccccc2)O[C@@](O[C@H]2[C@@H](O)[C@@H](CO)O[C@@H](O[C@@H]3CCO[C@H](COCc4ccc(-c5ccccc5)cc4)[C@@H]3O)[C@@H]2O)(C(=O)O)C[C@@H]1O`, for which binding was characterised by a dissociation constant (Kd) of 5 µM.

Values taken from ChEMBL document CHEMBL1140906, “Examination of the biological role of the alpha(2-->6)-linked sialic acid in gangliosides binding to the myelin-associated glycoprotein (MAG)” (J Med Chem, 2009).
